Measurements reported in PMC2901243 (Nuclear medicine and biology, 2010).

Target: SSTR2 (Rattus norvegicus, UniProt P30680)
Format: binding
Conditions: Re-cyclized analogues, in vitro, AR42J cells
Summary of the method: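 Trypsinized rat AR42J pancreatic carcinoma cells, 2 × 10⁶/well in RPMI 1640, were incubated 2 h at 37 °C (5% CO₂) with HPLC-purified ¹¹¹In-DOTA-TIDE (0.2 μCi/well) and test compound at 10⁻⁴ to 10⁻¹³ M, in triplicate. Cells were pelleted, washed three times with 4 °C medium, and counted for γ radioactivity. IC₅₀ was taken from sigmoidal fits of % bound tracer vs log concentration.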

Sequence of SSTR2 (P30680 whole entry): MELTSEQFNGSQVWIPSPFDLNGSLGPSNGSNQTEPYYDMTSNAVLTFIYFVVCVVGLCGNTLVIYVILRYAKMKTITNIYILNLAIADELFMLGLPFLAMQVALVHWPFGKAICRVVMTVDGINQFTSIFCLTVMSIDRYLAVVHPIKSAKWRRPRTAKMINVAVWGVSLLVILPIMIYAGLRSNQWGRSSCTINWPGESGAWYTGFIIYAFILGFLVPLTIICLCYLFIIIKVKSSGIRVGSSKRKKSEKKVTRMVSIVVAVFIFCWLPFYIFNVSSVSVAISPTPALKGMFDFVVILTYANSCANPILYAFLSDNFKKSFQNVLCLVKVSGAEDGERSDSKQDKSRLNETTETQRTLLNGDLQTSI

- affinity toward somatostatin subtype 2 receptors (in words): moderate affinity
Substance: Ac-Cys-Cys-Tyr-DTrp-Lys-Thr-Cys-Thr(OH) [analogue 4]
